Data set [1] concerns the target T1, Amyloid-beta precursor protein (Homo sapiens, UniProt P05067). The data set is described as follows: Inhibition of amyloid beta (1 to 42 ) (unknown origin) self aggregation at 40 uM after 24 hrs by thioflavin-T fluorescence method. A digest of the protocol:
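Aβ42 (10 µM) incubated with compound (40 µM) for 24 h at 37 °C. Fibril formation quantified by Thioflavin T and given as percent of Aβ42 left to fibrillate alone. n = 3, Dunnett test.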

Data set [2] is described as follows: (§1) Cytotoxicity against rat PC-12 cells assessed as cell viability at 40 uM measured after 24 hrs by Alamar blue assay relative to control. The conditions noted are these: PC-12 cells, read-out: Activity. The data set is classed as cell-based. The gist of the method: (§2)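 PC-12 neuronal cells incubated 24 h with compound at 40 µM. Viability read with Alamar Blue and expressed as percent of untreated cells.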
(In general: Resazurin is reduced to fluorescent resorufin, in cell work by metabolically active cells.)

Data set [3] concerns PC-12. The data set is described as §1. The data set is classed as cell-based. To be noted: pc-12, 24 h, 40 µM. The gist of the method:
as §2

Data set [4] is described as follows: Metal chelating activity assessed as Fe3+-compound complex formation at compound:Fe3+ concentration ratio of 1:1 to 1:5 incubated for 30 mins by UV-visible spectrophotometry. The gist of the method: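 Compound combined with Fe3+ at compound:Fe ratios 1:1, 1:3 and 1:5 in HEPES buffer at room temperature. UV–vis spectra recorded over about 250–350 nm.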
The nature of data set [5]: Metal chelating activity assessed as Zn2+-compound complex formation by measuring hyperchromic shift at 50 uM incubated for 30 mins by UV-visible spectrophotometry.
Data set [6] is described as follows: Metal chelating activity assessed as Cu2+-compound complex formation at compound:Cu2+ concentration ratio of 1:1 to 1:6 incubated for 30 mins by UV-visible spectrophotometry. A digest of the protocol: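 Compound titrated with Cu2+ at compound:Cu ratios 1:1 to 1:6 in HEPES buffer at room temperature. UV–vis spectra recorded over about 240–320 nm. Absorbance plotted against ratio and fitted linearly.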

Data set [7] has as its system PC-12. The data set is described as follows: Anti-inflammatory activity in rat PC-12 cells assessed as decrease in LPS-stimulated ROS accumulation at 40 uM measured after 24 hrs by DCFH-DA staining based FACS […] assay. The class given is functional, cell-based. The gist of the method: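 PC-12 cells inflamed with LPS (10 µg/mL), then treated with compound at 40 µM for 24 h. ROS measured by DCFDA flow cytometry. Cells gated on FSC/SSC, singlets selected (FSC area vs height), and dead cells excluded by propidium iodide. The percentage of DCFDA ROS-high live cells was taken from the FL1 vs FSC dot plot quadrant. n = 3.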

For data set [8], the target named is T1, Amyloid-beta precursor protein. The data set is described as follows: Inhibition of amyloid beta (1 to 42 ) (unknown origin) self aggregation at 40 uM measured after 24 hrs in presence of copper ion by thioflavin-T fluorescence method. A digest of the protocol: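 Aβ42 (10 µM) incubated with Cu2+ (10 µM) and compound for 24 h at 37 °C with shaking at 180 rpm. Percent fibril formation determined by Thioflavin T. Compared against Aβ42 alone and Aβ42 + Cu2+ by Dunnett test. n = 3.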

Data set [9] can be described thus: Metal chelating activity assessed as Fe3+-compound complex formation by measuring hyperchromic shift at 50 uM incubated for 30 mins by UV-visible spectrophotometry.
Data set [10] in a line: Metal chelating activity assessed as Cu2+-compound complex formation by measuring hyperchromic shift at 50 uM incubated for 30 mins by UV-visible spectrophotometry.
Data set [11] is described as follows: Metal chelating activity assessed as Zn2+-compound complex formation at incremental dose of compound incubated for 30 mins by UV-visible spectrophotometry.
The target in data set [12] is T1, Amyloid-beta precursor protein. The data set is described as follows: Inhibition of amyloid beta (1 to 42 ) (unknown origin) self aggregation measured after 24 hrs by thioflavin-T fluorescence method.

Active and inactive are the calls of the source. The rule behind the calls is not given here.

T1 sequence (P05067 whole entry): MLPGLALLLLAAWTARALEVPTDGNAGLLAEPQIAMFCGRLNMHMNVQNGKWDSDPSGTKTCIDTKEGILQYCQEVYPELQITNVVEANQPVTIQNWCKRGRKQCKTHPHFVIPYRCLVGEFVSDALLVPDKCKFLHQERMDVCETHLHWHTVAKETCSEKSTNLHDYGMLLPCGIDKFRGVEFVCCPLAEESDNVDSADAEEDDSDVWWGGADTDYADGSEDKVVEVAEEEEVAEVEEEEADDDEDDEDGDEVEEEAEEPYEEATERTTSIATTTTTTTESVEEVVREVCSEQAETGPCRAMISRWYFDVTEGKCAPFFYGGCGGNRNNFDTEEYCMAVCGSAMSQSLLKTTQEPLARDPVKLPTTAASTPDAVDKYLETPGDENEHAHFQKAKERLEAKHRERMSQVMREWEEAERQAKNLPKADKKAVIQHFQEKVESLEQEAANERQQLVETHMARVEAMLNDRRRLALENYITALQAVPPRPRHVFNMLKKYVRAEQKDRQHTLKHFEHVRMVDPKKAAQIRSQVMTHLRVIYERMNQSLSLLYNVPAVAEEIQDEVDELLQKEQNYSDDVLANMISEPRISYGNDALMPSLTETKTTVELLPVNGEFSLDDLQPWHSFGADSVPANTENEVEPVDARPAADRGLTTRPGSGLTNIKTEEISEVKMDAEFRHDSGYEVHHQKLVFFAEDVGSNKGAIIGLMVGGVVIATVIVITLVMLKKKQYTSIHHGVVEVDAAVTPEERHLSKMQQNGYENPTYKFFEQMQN

For `Cc1ccc(NC(=O)c2cn(-c3ccc(C(O)(C(F)(F)F)C(F)(F)F)cc3)nn2)cc1C`, in data set [1], the inhibition result is “Active”. In addition, the viability at 24 h, 40 µM in data set [2] was greater than 60%.

As to `O=C(Nc1ccc(C(O)(C(F)(F)F)C(F)(F)F)cc1)c1cn(-c2ccccc2)nn1`, the Activity result in the data set with PC-12 [3] was “Toxic”.

Regarding `Cc1ccc(-n2cc(C(=O)Nc3ccc(C(O)(C(F)(F)F)C(F)(F)F)cc3)nn2)cc1C`, the inhibition result in [1] is “Active”. In addition, in data set [2], the viability at 24 h, 40 µM was greater than 60%. Moreover, the outcome (in data set [4]; in data set [5]; in data set [6]; with PC-12 [7]; in data set [9]; in data set [10]) was Active. Besides, the outcome in data set [11] was Active. The inhibition in data set [8] was less than 50%. In [12], this compound showed an IC50 of 4.6 µM.

`COc1ccc(-n2cc(CNc3ccc(C(O)(C(F)(F)F)C(F)(F)F)cc3)nn2)cc1OC`: the inhibition entry in data set [1] was “Active”. In addition, in data set [2], the viability at 24 h, 40 µM was greater than 60%. The inhibition in data set [8] was less than 50%.

On to `Cc1ccc(-n2cc(CNc3ccc(C(O)(C(F)(F)F)C(F)(F)F)cc3)nn2)cc1C`, for which the inhibition entry in [1] was “inactive”. The viability at 24 h, 40 µM in data set [2] was greater than 60%.

On to `O=C(Nc1ccccc1)c1cn(-c2ccc(C(O)(C(F)(F)F)C(F)(F)F)cc2)nn1`, for which the inhibition entry in [1] was “inactive”. In addition, the viability at 24 h, 40 µM in data set [2] is greater than 60%.

Consider `OC(c1ccc(NCc2cn(-c3ccccc3)nn2)cc1)(C(F)(F)F)C(F)(F)F`, for which the Activity entry in the data set on PC-12 [3] is listed as “Toxic”.

The term inhibition denotes how much of the control response was suppressed. The term IC50 denotes the concentration that gives 50% inhibition. Low values mean higher potency, high ones lower potency.

The values are drawn from ChEMBL document CHEMBL4819071, “Design, synthesis and in-vitro evaluation of fluorinated triazoles as multi-target directed ligands for Alzheimer disease” (Bioorg Med Chem Lett, 2021).
